# A selection: hits, their analogues and other compounds. The true share with any hit is near 1.6%.
# TCR CD3 inh – human TCR-CD3 binding inhibition. inhibition, % at 9.4 µM. 360,000 compounds, 0.37% hits. TAMRA-labeled TCR probe fluorescence, biochemical. AID 651800; in the data active = inhibition above about 19%;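 note: recombinant mutant TCR 2C K166C tagged with TAMRA read by polarization; 0% = receptor in buffer alone and 100% = receptor with positive control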
# mABHD4 FP – ABHD4 (mouse) inhibition, primary FP screen | Q8VD66 | purified mABHD4, FP-Rh probe fluorescence polarization | inhibition, % at 8.92 µM | 370,000 compounds, 0.54% hits | AID 720543;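 active = inhibition exceeding the mean over every tested compound plus 3 SD, cut at about 30% in these data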;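 note: 0% = plate median of compound wells and 100% = S159A mutant with DMSO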
#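 system = mouse ABHD4 enzyme, wild type | medium = HEPES pH 7.0, NaCl, Pluronic buffer | also added = FP-Rh probe | incubation = Enzyme–compound pre-incubation 45 min, then probe 60 min, both 25 °C | technique = fluorescence polarization, excitation 525 nm, emission 598 nm, BODIPY TMR filters | controls = S159A mutant high control, sample median low control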
# HTRA1 inhibitor – inhibitors of human serine peptidase HTRA1; Q92743; recombinant HTRA1, FP-rhodamine activity-based probe, fluorescence polarization; inhibition, % at 5.96 µM; 340,000 compounds, 0.5% hits; AID 504803; in the data active = inhibition above about 36%;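 note: 0% = enzyme with DMSO and 100% = wells lacking enzyme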
# DAGLB inhibitor – diacylglycerol lipase beta (human) inhibition; inhibition, % at 5.17 µM; HEK293T DAGLB membrane lysate, EnzChek fluorogenic substrate; 340,000 compounds, 0.059% hits; Q8NCG7; in the data active = inhibition above about 34%;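 note: 0% = enzyme with vehicle and 100% = wells lacking enzyme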
# SIAE inh – inhibitors of human sialic acid acetylesterase SIAE. SIAE FP-Rh probe binding, fluorescence polarization. inhibition, % at 9.66 µM. 370,000 compounds, 0.69% hits;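 active = inhibition above a cutoff: mean of compounds within the control limits plus 3 SD of those, cut at about 17% in these data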;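 note: 0% = plate median of compound wells and 100% = probe without SIAE protein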
# Target sequence (Q9HAT2 whole entry, looked up): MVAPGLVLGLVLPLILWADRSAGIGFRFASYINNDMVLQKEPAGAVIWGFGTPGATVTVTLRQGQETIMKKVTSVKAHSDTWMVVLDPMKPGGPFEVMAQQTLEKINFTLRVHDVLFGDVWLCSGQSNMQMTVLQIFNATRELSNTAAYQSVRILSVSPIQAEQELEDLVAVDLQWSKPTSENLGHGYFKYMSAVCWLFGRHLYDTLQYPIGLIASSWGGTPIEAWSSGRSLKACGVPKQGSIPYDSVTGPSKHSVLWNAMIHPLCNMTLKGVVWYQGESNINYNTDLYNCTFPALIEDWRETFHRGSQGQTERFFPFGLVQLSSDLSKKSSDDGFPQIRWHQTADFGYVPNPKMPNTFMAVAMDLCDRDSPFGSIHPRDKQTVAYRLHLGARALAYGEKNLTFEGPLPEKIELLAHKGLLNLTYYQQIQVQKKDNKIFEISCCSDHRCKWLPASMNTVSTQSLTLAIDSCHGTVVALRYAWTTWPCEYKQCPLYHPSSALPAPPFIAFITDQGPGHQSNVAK
# SIAE confirm – confirmation of human SIAE inhibitors; AID 1117263; SIAE FP-Rh activity-based probe, fluorescence polarization; shares compounds with SIAE inh; inhibition, % at 9.66 µM; 2,300 compounds, 13% hits;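 active = mean inhibition of the replicates above the hit cutoff set in the primary screen, cut at about 17% in these data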;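 note: 0% = SIAE with DMSO and probe and 100% = probe without SIAE; inhibitors lower polarization as more probe stays unbound to SIAE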
# * marks the source's active call; other numbers are inactive results; . = not tested or not shown.
SMILES,TCR CD3 inh,mABHD4 FP,HTRA1 inhibitor,DAGLB inhibitor,SIAE inh,SIAE confirm
CCCN1C(=O)c2n[nH]c(C)c2C1c1ccc2c(c1)OCO2 (stereo not drawn),-5.5,-1.3,.,.,2.2,.
COc1ccc(N2CCN(c3ncnc4scc(-c5ccc(C)cc5)c34)CC2)cc1,-2.4,2.2,-4.7,-6.1,17.5*,4.4
COc1cc(NC(=S)NCCc2c[nH]c3ccccc23)c(OC)cc1Cl,-9.8,0.7,-13.5,0.0,20.4*,6.6
CN(C(=O)c1ccc(N2CCOCC2)c([N+](=O)[O-])c1)C1CCCCC1,1.0,2.0,8.1,1.8,17.1*,2.1
O=C(O)c1ccc(-c2cccc(Cl)c2)o1,1.7,-4.9,-3.8,4.0,18.5*,6.6
CCOC(=O)[C@@]12CN(C(=O)OC(C)(C)C)CC=C1N(Cc1ccc(OC)cc1)C(=O)[C@H]2CC(=O)NCCc1ccccc1OC,.,0.6,.,.,6.8,.
CCCCNC(=O)C[C@H]1C[C@@]2(C(=O)OC)C(=C[C@H](COCc3ccccc3)O[C@@H]2C)N(Cc2ccco2)C1=O,.,3.9,.,.,5.8,.
CCCCCCCCC(c1nc2ccccc2[nH]1)N1CCN=C1c1cc2ccccc2[nH]1 (stereo not drawn),6.5,25.6,.,.,21.7*,28.5*
C=CCN=C1NC(c2ccc(C(F)(F)F)cc2)C(C(=O)OC)=C(C)N1C (stereo not drawn),-2.6,9.0,.,.,4.3,.
CC1CCc2c(C(=O)NCC3CCCO3)csc2C1 (stereo not drawn),-3.0,-3.7,4.2,-1.2,-1.0,.
C[C@@H]1CCN(C2CC2)S(=O)(=O)c2ccc(N3CCC[C@@H]3CO)cc2O1,.,2.2,.,.,3.1,.
O=C(CSc1cccc2cccnc12)N/N=C/c1cccc(O)c1,3.9,-6.3,-9.3,-4.4,-3.0,.
c1ccc([C@H]2CNCCN2CCc2cccc3ccccc23)cc1,-0.2,12.7,-3.1,-2.3,23.0*,4.4
COC(=O)[C@]12C[C@H](CC(=O)NCc3ccc(OC)c(OC)c3)C(=O)N(Cc3ccc4c(c3)OCO4)C1=C[C@H](C(C)C)O[C@@H]2C1CC1,.,-1.6,.,.,-7.3,.
Nc1ccc(C(=O)O)cc1S(=O)(=O)O,-5.6,1.6,2.0,-0.4,24.7*,-3.1
COc1ccc2c(c1)CC=C1C2CCC2(C)C(=O)C(=NO)CC12 (stereo not drawn),6.1,-13.1,-7.5,-3.2,19.3*,22.2*
COc1ccc(Oc2cn[nH]c2-c2ccc(O)cc2O)cc1,4.2,-3.3,5.8,1.5,19.1*,0.0
COC(=O)[C@@]12CCCCC=C1N(CCc1ccc(Cl)cc1)C(=O)[C@H]2CC(=O)NCCCCc1ccccc1,.,-12.7,.,.,-16.8,.
CCn1c(SCC(=O)Nc2ccccc2)nc2ccccc2c1=O,2.3,-0.5,-7.2,-4.2,17.2*,3.9
COc1ccc(C2C(C(=O)N3CCC(C)CC3)CC(=O)N2c2ccc(OC)cc2)cc1 (stereo not drawn),.,-3.0,.,.,8.9,.
Cc1[nH]c2ccccc2c1/C=N/NC(=O)C1CC1(c1ccccc1)c1ccccc1 (stereo not drawn),-5.6,-2.2,-0.1,1.7,27.0*,2.2
COC(=O)[C@]12C[C@H](CC(=O)N3CCC(c4ccccc4)CC3)C(=O)N(Cc3cccc4ccccc34)C1=C[C@H](COCc1ccccc1)O[C@@H]2C,.,-8.1,.,.,-0.3,.
Cc1ccc(NCc2nc3ccccc3n2C)cc1,9.0,2.9,-2.1,-2.5,-1.6,.
Nn1c(SCC(=O)Nc2ccc(OCc3ccccc3)cc2)nnc1-c1cc(-c2ccc(F)cc2)n[nH]1,.,4.4,.,.,1.0,.
N#Cc1ccccc1CSc1nc(O)cc(=O)[nH]1,3.5,-2.9,3.0,1.0,17.2*,-5.5
SMILES,TCR CD3 inh,mABHD4 FP,HTRA1 inhibitor,DAGLB inhibitor,SIAE inh,SIAE confirm
CCOC(=O)CC[C@@H]1CC[C@]2(CCCN(C(=O)c3cccnc3)C2)O1,.,3.4,.,.,0.1,.
COc1ccccc1NC(=O)c1cc2cc(Br)ccc2cc1O,7.7,1.5,26.4,12.7,42.7*,-2.8
Cc1cc(N=Cc2c(O)n(-c3cccc(C(F)(F)F)c3)c(=O)c3ccccc23)no1,4.2,1.9,-11.3,-1.1,21.2*,-8.2
Clc1ncc(CN2CCN(Cc3ccccc3)CC2)s1,5.5,-1.9,1.3,-2.1,28.2*,-3.0
C[C@H](O)[C@@H]1C(=O)N2CCc3c([nH]c4cccc(-c5ccccc5)c34)[C@@H]2C[C@@H]1N(C)C(=O)c1ccco1,-0.9,-7.2,.,.,-2.4,.
Cc1oc2cc([N+](=O)[O-])c(O)c([N+](=O)[O-])c2c1C(=O)c1ccc(Cl)cc1,-0.9,5.0,-0.3,30.7,4.0,.
CSC1=NC(C)(C)C=C(/C=C/c2ccc(Cl)cc2)N1,-7.8,2.5,-4.3,-0.8,17.4*,4.8
O=C(N[C@@H](Cc1cccnc1)C(=O)N1CCC[C@H]1C(=O)NC1CCCC1)C1CC1,0.6,-2.9,.,.,-1.4,.
CCN(CC(=O)Nc1ccc(C(C)=O)cc1)CC(=O)Nc1ccc2c(c1)OCCO2,-1.5,13.7,-4.0,-0.1,6.5,.
CCOC(=O)c1[nH]c(C)c(C(=O)N2CCOCC2)c1C,-1.0,-1.5,1.3,-1.4,21.7*,1.8
COCCn1c(N)c(C#N)c2nc3ccccc3nc21,1.2,3.7,-2.0,-0.4,19.0*,6.1
Cn1c(=O)c(Nc2ccc(Cl)cc2)c2c3c(cccc31)C(=O)c1ccccc1-2,41.9*,42.0*,.,.,30.7*,35.0*
Cc1ccc(S(=O)(=O)c2ccc(C)cc2)cc1,2.1,1.4,0.2,0.2,-10.9,.
COc1cc(-c2nnc(CSc3nnc(Nc4ccc(Oc5ccccc5)cc4)s3)o2)cc(OC)c1OC,0.7,-19.7,-34.6,-2.5,19.4*,-15.2
COC(=O)C(Cc1c[nH]c2ccccc12)NC(C)=O (stereo not drawn),6.6,11.9,6.5,0.4,2.5,.
Cc1c(C(=O)Nc2ccccc2)c2ccc(C(F)(F)F)cc2n1O,3.9,-5.3,.,.,25.0*,29.4*
COc1ccc(-c2csc(N3CCN(c4cc(C)nc5ccccc45)CC3)n2)cc1OC,-4.9,7.8,-0.7,0.9,20.4*,7.4
O=C(Cc1ccc([N+](=O)[O-])cc1)N1CCN(c2ccc([N+](=O)[O-])cc2)CC1,-1.4,-0.4,-5.9,0.6,-1.4,.
Nc1ccc(S(=O)(=O)NNC(=O)C(=O)NNc2ccccn2)cc1,-2.0,15.1,-6.4,-0.4,-5.3,.
COc1cc(NC(=O)c2cc3ccccc3cc2O)c(OC)cc1Cl,-4.5,6.6,-8.2,-6.1,18.3*,5.7
COc1ccc2c(c1)CN1CN(CC(C)C)S(=O)(=O)CC21 (stereo not drawn),.,-6.0,.,.,-2.9,.
CCCCCCCCN1C(=O)[C@@H](CC(=O)N2CCCC2)C[C@@]2(C(=O)OC)C1=C[C@H](C(C)(C)C)O[C@@H]2C,-2.1,0.6,.,.,-0.1,.
O=C(OCC(=O)N1CCCCC1)c1cc2ccccc2cc1O,-4.9,-3.9,-5.6,-3.1,-2.2,.
CCn1nnnc1NCc1ccc(SC)cc1,-1.3,6.2,7.7,0.0,17.3*,8.5
